# Reference: ChEMBL document CHEMBL1268865, “Cytotoxic 3,4-seco-Atisane Diterpenoids from Croton barorum and Croton goudotii” (J Nat Prod, 2010)
# How the values were obtained:
# A549 = experiment: Cytotoxicity against human A549 cells after 72 hrs; type: functional, cell-based; conditions: A549, 72 h
# How it was run: (§1)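 KB, HT29, A549 and HL60 lines were sourced from ATCC, with Taxotere as the reference compound. IC50 is the concentration that reduced cell growth by 50%, reported as the mean of duplicate experiments.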
# HT-29 = experiment: Cytotoxicity against human HT-29 cells after 72 hrs; type: functional, cell-based; conditions: HT-29, 72 h; how it was run: as §1
# K562 [1] = experiment: Cell cycle arrest in human K562 cells assessed as accumulation at G2/M phase at 4 uM after 24 hrs using propidium iodide staining by flow cytometry (reference value: 12.1%); type: functional
# K562 [2] = experiment: Cell cycle arrest in human K562 cells assessed as accumulation at S phase at 4 uM after 24 hrs using propidium iodide staining by flow cytometry (reference value: 56.7%); type: functional
# KB = experiment: Cytotoxicity against human KB cells after 72 hrs; type: functional, cell-based; how it was run: as §1
# K562 [3] = experiment: Cell cycle arrest in human K562 cells assessed as accumulation at G0/G1 phase at 4 uM after 24 hrs using propidium iodide staining by flow cytometry (reference value: 30.1%); type: functional
# HL-60 = experiment: Cytotoxicity against human HL60 cells after 72 hrs; type: functional, cell-based; conditions: HL-60, 72 h; how it was run: as §1
SMILES,IC50 (A549) [nM],IC50 (HT-29) [nM],Activity (K562 [1]) [%],Activity (K562 [2]) [%],IC50 (KB) [nM],Activity (K562 [3]) [%],IC50 (HL-60) [nM]
C=C1C(=O)[C@]23CC[C@@H](C(=C)C)[C@]4(C)CCC(=O)O[C@@]42C[C@H]1C[C@@H]3OC(C)=O [CROTOBARIN],790,2100,56.5,25.7,2500,12.3,560
C=C1C(=O)[C@@]23CC[C@@H]1C[C@@]21OC(=O)CC[C@@]1(C)[C@H](C(=C)C)CC3 [CROTOGOUDIN],540,1900,33.6,31.8,1500,22.2,490
CC(=O)O[C@@]12CO[C@@H]1C[C@H](O)[C@@]1(C)C(=O)[C@H](O)C3=C(C)[C@@H](OC(=O)[C@H](O)[C@@H](NC(=O)OC(C)(C)C)c4ccccc4)C[C@@](O)([C@@H](OC(=O)c4ccccc4)[C@H]21)C3(C)C [DOCETAXEL],370,920,,,290,,520
